The text below walks through data of ChEMBL document CHEMBL4406801, “Novel Human Aminopeptidase N Inhibitors: Discovery and Optimization of Subsite Binding Interactions” (J Med Chem, 2019).

A short description of data set [1]: Solubility of the compound in methanol. Format: physicochemical.
The nature of data set [2]: Inhibition of Plasmodium falciparum M1 aminopeptidase. Conditions: read-out: Ki(app).
Data set [3] addresses T1, Aminopeptidase N (Homo sapiens, UniProt P15144). Briefly: Inhibition of soluble human APN ectodomain stably expressed in HEK293 GnTI(-) cells using H-Leu-NHMec as substrate preincubated for 10 mins followed by substrate addition and measured for 1 hr by spectrofluorimetric method. Conditions: read-out: Ki(app).
In data set [4] the target is Neutrophil collagenase (Homo sapiens) (UniProt P22894). Briefly: Inhibition of MMP8 (unknown origin) using QF-24 as substrate preincubated for 1 hr followed by substrate addition and measured at 1 min interval for 1 hr by fluorescence assay.
Neutrophil collagenase (Homo sapiens), sequence (P22894 101-467 limits assumed): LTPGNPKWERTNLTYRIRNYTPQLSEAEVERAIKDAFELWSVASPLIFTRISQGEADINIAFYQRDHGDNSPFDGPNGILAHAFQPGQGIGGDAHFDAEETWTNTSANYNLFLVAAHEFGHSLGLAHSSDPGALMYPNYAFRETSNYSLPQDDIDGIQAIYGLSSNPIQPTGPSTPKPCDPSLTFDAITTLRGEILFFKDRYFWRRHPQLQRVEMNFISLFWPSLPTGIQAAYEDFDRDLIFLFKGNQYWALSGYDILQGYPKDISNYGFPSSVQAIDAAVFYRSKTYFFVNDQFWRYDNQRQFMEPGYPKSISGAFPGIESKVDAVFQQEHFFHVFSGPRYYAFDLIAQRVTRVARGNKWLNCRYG
The target of data set [5] is Matrix metalloproteinase-9 (Homo sapiens, UniProt P14780). Briefly: Inhibition of MMP9 (unknown origin) using QF-24 as substrate preincubated for 1 hr followed by substrate addition and measured at 1 min interval for 1 hr by fluorescence assay.
Matrix metalloproteinase-9, sequence (P14780 whole entry): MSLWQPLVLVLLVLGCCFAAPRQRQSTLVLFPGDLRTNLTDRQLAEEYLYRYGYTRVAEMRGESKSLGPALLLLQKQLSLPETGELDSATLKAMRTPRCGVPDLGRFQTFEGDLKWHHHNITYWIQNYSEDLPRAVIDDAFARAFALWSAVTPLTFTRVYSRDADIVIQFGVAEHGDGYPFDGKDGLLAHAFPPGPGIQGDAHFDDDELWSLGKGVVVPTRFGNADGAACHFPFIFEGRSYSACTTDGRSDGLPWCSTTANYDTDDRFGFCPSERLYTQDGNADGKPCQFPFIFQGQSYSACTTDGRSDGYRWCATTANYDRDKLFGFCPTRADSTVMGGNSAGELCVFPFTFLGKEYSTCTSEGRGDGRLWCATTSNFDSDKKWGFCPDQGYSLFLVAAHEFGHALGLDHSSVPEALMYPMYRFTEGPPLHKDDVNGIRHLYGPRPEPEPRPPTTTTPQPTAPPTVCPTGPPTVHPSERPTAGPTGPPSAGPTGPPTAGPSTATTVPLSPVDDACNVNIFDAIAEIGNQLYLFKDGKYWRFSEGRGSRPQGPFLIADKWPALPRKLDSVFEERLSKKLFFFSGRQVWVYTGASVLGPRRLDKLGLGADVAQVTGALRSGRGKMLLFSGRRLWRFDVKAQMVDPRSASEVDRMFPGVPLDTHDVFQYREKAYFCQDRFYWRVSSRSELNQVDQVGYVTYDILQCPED
Data set [6] has as its target T2, Matrilysin (Homo sapiens) (UniProt P09237).
T2 sequence (whole entry): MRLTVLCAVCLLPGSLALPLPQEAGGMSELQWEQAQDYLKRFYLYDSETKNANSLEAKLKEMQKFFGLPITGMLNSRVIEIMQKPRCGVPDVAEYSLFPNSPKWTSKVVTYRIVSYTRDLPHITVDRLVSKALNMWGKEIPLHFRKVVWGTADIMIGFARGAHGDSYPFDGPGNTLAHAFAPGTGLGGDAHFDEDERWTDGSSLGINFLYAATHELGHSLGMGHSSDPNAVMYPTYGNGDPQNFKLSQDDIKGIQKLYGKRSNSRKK
Briefly: Inhibition of MMP7 (unknown origin) using QF-24 as substrate preincubated for 1 hr followed by substrate addition and measured at 1 min interval for 1 hr by fluorescence assay.

The target of data set [7] is 72 kDa type IV collagenase (Homo sapiens, UniProt P08253). Briefly: Inhibition of MMP2 (unknown origin) using QF-24 as substrate preincubated for 1 hr followed by substrate addition and measured at 1 min interval for 1 hr by fluorescence assay.
72 kDa type IV collagenase, sequence (P08253 whole entry, the tested form may be a part): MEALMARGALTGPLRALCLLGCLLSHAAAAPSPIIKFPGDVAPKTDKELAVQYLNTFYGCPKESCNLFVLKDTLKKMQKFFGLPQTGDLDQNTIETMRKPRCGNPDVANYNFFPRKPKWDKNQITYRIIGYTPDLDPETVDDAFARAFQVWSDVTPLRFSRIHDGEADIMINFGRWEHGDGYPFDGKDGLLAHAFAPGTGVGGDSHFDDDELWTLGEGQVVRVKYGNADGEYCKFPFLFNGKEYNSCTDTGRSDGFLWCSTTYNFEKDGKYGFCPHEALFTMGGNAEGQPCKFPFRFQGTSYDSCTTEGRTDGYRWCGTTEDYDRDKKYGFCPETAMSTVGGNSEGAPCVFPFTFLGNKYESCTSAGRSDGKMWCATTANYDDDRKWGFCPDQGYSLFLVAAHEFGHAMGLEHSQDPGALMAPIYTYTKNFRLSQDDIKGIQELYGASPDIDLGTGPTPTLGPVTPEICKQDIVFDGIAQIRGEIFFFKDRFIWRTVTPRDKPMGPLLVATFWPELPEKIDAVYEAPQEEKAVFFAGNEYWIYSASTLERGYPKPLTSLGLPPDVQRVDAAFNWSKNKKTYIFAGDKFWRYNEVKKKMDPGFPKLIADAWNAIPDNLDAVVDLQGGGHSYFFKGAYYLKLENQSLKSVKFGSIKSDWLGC
In data set [8] the target is T1, Aminopeptidase N. Briefly: Potency index, ratio of tosedostat Ki(app) to test compound Ki(app) for soluble human APN ectodomain stably expressed in HEK293 GnTI(-) cells. Format: cell-based.
For data set [9], the target named is T1, Aminopeptidase N. Briefly: Potency index, ratio of bestatin Ki(app) to test compound Ki(app) for soluble human APN ectodomain stably expressed in HEK293 GnTI(-) cells. In kind it is cell-based.
Data set [10] is described as follows: Half life in human plasma at 1000 ng/ml by LC-MS analysis. In kind it is ADME, cell-free.
Data set [11] in a line: Cytotoxicity against human AD293 cells measured after 72 hrs by celltitre-blue assay. In kind it is cell-based.
Data set [12] can be described thus: Kinetic solubility of the compound in 0.01 M HCl at pH 2 after 30 mins by nephelometry. Format: physicochemical. As to conditions: read-out: Kinetic_solubility. A digest of the protocol:
(§1)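 Kinetic solubility read by nephelometry under pH 2 (stomach-like) and pH 6.5 (upper fasted small intestine-like) conditions.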

Data set [13] in a line: Half life in Swiss mouse plasma at 1000 ng/ml by LC-MS analysis. Format: ADME, cell-free.
Data set [14] in a line: Intrinsic clearance in human liver microsomes assessed per mg protein at 1 uM in presence of NADPH. Conditions: read-out: CLH. In kind it is ADME, Microsome. A general note: Liver microsomes are vesicles of endoplasmic reticulum, rich in cytochrome P450 enzymes.
The nature of data set [15]: Partition coefficient, log D of compound at pH 7.4 by HPLC analysis. Format: physicochemical. Conditions: octanol/water. The procedure, abridged:
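LogD at pH 7.4 estimated by a chromatographic method.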

A short description of data set [16]: Half life in human liver microsomes at 1 uM in presence of NADPH. Format: ADME, Microsome.
A short description of data set [17]: Kinetic solubility of the compound in phosphate buffer at pH 6.5 after 30 mins by nephelometry. In kind it is physicochemical. Conditions: read-out: Kinetic_solubility. The procedure, abridged: as §1
A short description of data set [18]: Half life in mouse liver microsomes at 1 uM in presence of NADPH. Format: ADME, Microsome.
Data set [19] is described as follows: Intrinsic clearance in mouse liver microsomes assessed per mg protein at 1 uM in presence of NADPH. Format: ADME, Microsome. Conditions: read-out: CLH.

In brackets after ≈: the same amount, converted by molar mass. Activity calls are given as the source filed them. The calls are words filed in the database; no cut-off is given here.

Usually IC50 stands for the concentration that gives 50% inhibition. Higher therefore signals weaker potency in that assay. As usually defined, the half-life is the time in which the quantity being followed falls by half. By CC50 is commonly meant the concentration at which the toxic effect on the cells reaches its halfway point. What is called logD is the decadic logarithm of the distribution of all forms, ionised or not, between an organic phase and buffer at a given pH. Lower therefore signals lower lipophilicity.

T1 sequence (P15144 whole entry, the tested form may be a part): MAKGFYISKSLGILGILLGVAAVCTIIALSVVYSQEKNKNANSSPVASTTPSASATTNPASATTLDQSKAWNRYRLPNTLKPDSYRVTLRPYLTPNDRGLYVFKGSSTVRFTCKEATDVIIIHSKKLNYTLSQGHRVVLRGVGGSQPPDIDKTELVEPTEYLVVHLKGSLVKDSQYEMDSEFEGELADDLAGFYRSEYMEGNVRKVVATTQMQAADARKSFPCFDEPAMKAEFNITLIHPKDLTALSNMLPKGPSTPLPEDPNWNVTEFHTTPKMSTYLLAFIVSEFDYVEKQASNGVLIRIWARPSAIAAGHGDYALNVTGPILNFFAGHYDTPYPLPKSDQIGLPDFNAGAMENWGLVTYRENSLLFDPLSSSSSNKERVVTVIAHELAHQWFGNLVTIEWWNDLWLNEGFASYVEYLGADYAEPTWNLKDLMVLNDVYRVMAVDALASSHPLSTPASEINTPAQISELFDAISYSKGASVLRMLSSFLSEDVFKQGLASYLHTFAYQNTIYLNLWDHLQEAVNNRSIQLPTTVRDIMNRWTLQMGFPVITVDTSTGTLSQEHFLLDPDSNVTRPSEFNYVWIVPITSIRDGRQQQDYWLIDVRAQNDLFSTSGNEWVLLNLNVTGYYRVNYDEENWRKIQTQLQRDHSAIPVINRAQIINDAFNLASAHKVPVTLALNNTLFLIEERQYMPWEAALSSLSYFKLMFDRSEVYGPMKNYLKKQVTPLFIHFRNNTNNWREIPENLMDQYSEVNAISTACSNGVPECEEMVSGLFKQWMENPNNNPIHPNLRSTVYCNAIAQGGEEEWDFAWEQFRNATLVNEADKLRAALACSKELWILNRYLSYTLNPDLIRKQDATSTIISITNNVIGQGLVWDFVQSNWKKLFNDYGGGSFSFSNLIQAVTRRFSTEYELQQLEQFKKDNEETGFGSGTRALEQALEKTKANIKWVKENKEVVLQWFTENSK

For `O=C(Cc1ccc(O)c(O)c1)NC(C(=O)NO)c1ccc(-c2cc(F)c(F)c(F)c2)cc1` (stereo not drawn), in data set [1], the solubility result is “Insoluble”.

Turning to `O=C(NC(C(=O)NO)c1ccc(-c2cc(F)c(F)c(F)c2)cc1)c1ccc(O)c(O)c1` (stereo not drawn), the solubility result in data set [1] is “Insoluble”.

Turning to `CC(C)C[C@H](NC(=O)[C@@H](O)[C@H](N)Cc1ccccc1)C(=O)O` [UBENIMEX], the Ki in data set [2] came to 1.53 µM.

`CC(C)C[C@@H](C(=O)N[C@H](C(=O)OC1CCCC1)c1ccccc1)[C@H](O)C(=O)NO` [TOSEDOSTAT]: the results for the Ki (at Aminopeptidase N [3]; in data set [2]) were 1.18 µM and 6.15 µM, respectively. For the same compound, the inhibition result in data set [4] and in data set [6] was “Active” in each case. Moreover, the values for the IC50 in data set [5] and in data set [7] were 1.5 µM and 0.19 µM, respectively.

Take `O=C(NO)C(NCc1ccc(F)c(O)c1)c1ccc(-c2cc(F)c(F)c(F)c2)cc1` (stereo not drawn): the Ki on Aminopeptidase N [3] is > 1000 µM.

`O=C(Cc1ccc(O)cc1)NC(C(=O)NO)c1ccc(-c2cc(F)c(F)c(F)c2)cc1` (stereo not drawn): the solubility result in data set [1] is reported as “Insoluble”.

In the case of `CC(C)(C)C(=O)NC(C(=O)NO)c1ccc(-c2cc(F)c(F)c(F)c2)cc1` (stereo not drawn), the figures for the Ki (on Aminopeptidase N [3]; in data set [2]) were 0.118 µM and 0.331 µM, respectively. Besides, the Ratio Ki(app) at Aminopeptidase N [8] and on Aminopeptidase N [9] was 10 to 20 in each case. The inhibition entry in data set [4] and in data set [6] was “inactive” each time.

As for `CS(=O)(=O)Nc1ccc(C(=O)NC(C(=O)NO)c2ccc(-c3cc(F)c(F)c(F)c3)cc2)cc1` (stereo not drawn), on Aminopeptidase N [3], the Ki came to 0.0045 µM. Besides, the half-life at 1000 ng/ml in data set [10] and in data set [13] was > 17 h in each case. Moreover, the CC50 at 72 h in [11] was 41 µM. In addition, the inhibition result in data set [4] and in data set [6] was “inactive” in each case. Further, the solubility kinetic at 0.5 h in data set [12] and in [17] was 12.5 to 25 µg/mL (≈ 25.3 to 50.7 µM) throughout. Also, the IC50 in data set [5] is > 100 µM; in data set [7], 1.3 µM. Besides, the microsomal CLint at 1 µM in [14] and in data set [19] was < 7 µL/min/mg each time. Besides, the pH-dependent lipophilicity (logD) in [15] worked out at 2.8. Also, the half-life at 1 µM in data set [16] and in data set [18] was > 4.17 h in each case. The Ratio Ki(app) on Aminopeptidase N [9] was determined as 527.

For the compound `NS(=O)(=O)Nc1ccc(C(=O)NC(C(=O)NO)c2ccc(-c3cc(F)c(F)c(F)c3)cc2)cc1` (stereo not drawn), the Ki on Aminopeptidase N [3] came out at 0.0082 µM. Besides, the half-life at 1000 ng/ml in data set [10] and in data set [13] was > 17 h each time. This compound also registered a CC50 at 72 h in data set [11] of 149 µM. Also, the inhibition entry in [4] and in [6] was “inactive” throughout. For the same compound, the solubility kinetic at 0.5 h fell in the range of 6.3 to 12.5 µg/mL (≈ 12.7 to 25.3 µM) in [12] and 12.5 to 25 µg/mL (≈ 25.3 to 50.6 µM) in data set [17]. Further, the results for the IC50 in [5] and in [7] were > 100 µM and 2.1 µM, respectively. The microsomal CLint at 1 µM in data set [14] and in data set [19] was < 7 µL/min/mg throughout. The compound also had a logD in [15] of 2.6. Also, the half-life at 1 µM in data set [16] and in data set [18] was > 4.17 h each time.

Take `CNC(=O)[C@@H](NC(=O)[C@H](CC(C)C)[C@H](O)C(=O)NO)C(C)(C)C`: the inhibition entry in data set [4] and in [6] was “Active” each time.

With `O=C(Cc1ccc(O)c(F)c1)NC(C(=O)NO)c1ccc(-c2cc(F)c(F)c(F)c2)cc1` (stereo not drawn), in [1], the solubility result was “Insoluble”.

As to `COC(=O)C(NC(=O)CC(=O)O)c1ccc(-c2cc(F)c(F)c(F)c2)cc1` (stereo not drawn), in data set [1], the solubility entry was “Insoluble”.

Take `O=C(Cc1ccc(F)c(O)c1)NC(C(=O)NO)c1ccc(-c2cc(F)c(F)c(F)c2)cc1` (stereo not drawn): the solubility result in data set [1] was “Insoluble”.
